Consider seven molecules from ChEMBL document CHEMBL3608243, “Synthesis of novel cationic spermine-conjugated phosphotriester oligonucleotide for improvement of cell membrane permeability” (Bioorg Med Chem Lett, 2015).

A short description of data set [1]: Stability in 28% NH3 aq, 55 degC incubated for 8 hrs assessed as compound degradation in to PDE dimer d(TpT) by reversed-phase HPLC method. The format is physicochemical. The procedure, abridged: (§1)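 Untreated and treated dimers compared by reversed-phase HPLC on a C18 column, eluted with a linear 5–25% acetonitrile gradient over 20 min in 50 mM triethylammonium acetate, pH 7.0.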

Data set [2] is described as follows: Stability in 28% NH3 aq, incubated for 2 hrs at room temperature assessed as compound degradation by reversed-phase HPLC method. Format: physicochemical. The procedure, abridged:
as §1

A short description of data set [3]: Stability assessed as snake venom phosphodiesterase-mediated compound degradation at 5 nmol incubated for 180 mins by reversed-phase HPLC method. Format: ADME. The following applies: serpentes, 3 h. The procedure, abridged:
(§2)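 Dimers incubated with snake venom phosphodiesterase or in 10% fetal bovine serum, then reactions analysed by reversed-phase HPLC; peak areas of intact dimer used to give the fraction of intact dimer over time.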

The subject of a further data set is Serum. Briefly: Stability in 10% FBS assessed as compound degradation at 5 nmol incubated for 180 mins by reversed-phase HPLC method. To be noted: cattle, 3 h. Format: ADME, cell-free, Bos taurus. The procedure, abridged:
as §2

The subject of another data set is A549. The experiment in a line: Permeability in human A549 cells assessed as relative fluorescence intensity at 10 uM incubated for 8 hrs at 37 degC in presence of serum free medium by spectrofluorometry. Format: ADME, cell-based. To be noted: a549, 8 h. The procedure, abridged: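 A549 cells exposed to TAMRA-labeled oligonucleotides (in 10 mM Tris–HCl, 1 mM EDTA, pH 8) without transfection reagent; after incubation, PBS wash, lysis and lysate fluorescence read on a spectrofluorometer; n = 4.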

Data set [4] is described as follows: Solubility in water. The format is physicochemical. To be noted: buffer.

As for `COP(=O)(OC[C@H]1O[C@@H](n2cc(C)c(=O)[nH]c2=O)C[C@@H]1O)O[C@H]1C[C@H](n2cc(C)c(=O)[nH]c2=O)O[C@@H]1CO` (stereo partly drawn), the Stability result in data set [1] and in data set [2] was “Unstable” throughout. Regarding `CCOP(=O)(OC[C@H]1O[C@@H](n2cc(C)c(=O)[nH]c2=O)C[C@@H]1O)O[C@H]1C[C@H](n2cc(C)c(=O)[nH]c2=O)O[C@@H]1CO` (stereo partly drawn), the Stability entry (in data set [1]; in data set [3]; in data set [2]; with Serum) was “Stable” throughout. In the case of `Cc1cn([C@H]2C[C@H](OP(=O)(O)OC[C@H]3O[C@@H](n4cc(C)c(=O)[nH]c4=O)C[C@@H]3O)[C@@H](CO)O2)c(=O)[nH]c1=O`, the Stability entry (in data set [3]; in the data set with Serum) was “Unstable” each time.

In the case of `Cc1cn([C@H]2C[C@H](OP(=O)(O)OC[C@H]3O[C@@H](n4cc(C)c(=O)[nH]c4=O)C[C@@H]3OP(=O)(O)OC[C@H]3O[C@@H](n4cc(C)c(=O)[nH]c4=O)C[C@@H]3OP(=O)(O)OC[C@H]3O[C@@H](n4cc(C)c(=O)[nH]c4=O)C[C@@H]3OP(=O)(O)OC[C@H]3O[C@@H](n4cc(C)c(=O)[nH]c4=O)C[C@@H]3OP(=O)(O)OC[C@H]3O[C@@H](n4cc(C)c(=O)[nH]c4=O)C[C@@H]3OP(=O)(O)OC[C@H]3O[C@@H](n4cc(C)c(=O)[nH]c4=O)C[C@@H]3OP(=O)(O)OC[C@H]3O[C@@H](n4cc(C)c(=O)[nH]c4=O)C[C@@H]3OP(=O)(O)OC[C@H]3O[C@@H](n4cc(C)c(=O)[nH]c4=O)C[C@@H]3OP(=O)(O)OC[C@H]3O[C@@H](n4cc(C)c(=O)[nH]c4=O)C[C@@H]3OP(=O)(O)OCCC(O)COCCCNC(=O)c3ccc(C(=O)O)c(C4=C5C=CC(=[N+](C)C)C=C5OC5C=C(N(C)C)C=CC45)c3)[C@@H](COP(=O)(O)O)O2)c(=O)[nH]c1=O` (stereo partly drawn), the Flu intensity in the data set on A549 is reported as 1.

Turning to `Cc1cn([C@H]2C[C@H](OP(=O)(O)OC[C@H]3O[C@@H](n4cc(C)c(=O)[nH]c4=O)C[C@@H]3OP(=O)(O)OC[C@H]3O[C@@H](n4cc(C)c(=O)[nH]c4=O)C[C@@H]3OP(=O)(O)OC[C@H]3O[C@@H](n4cc(C)c(=O)[nH]c4=O)C[C@@H]3OP(=O)(O)OC[C@H]3O[C@@H](n4cc(C)c(=O)[nH]c4=O)C[C@@H]3OP(=O)(O)OC[C@H]3O[C@@H](n4cc(C)c(=O)[nH]c4=O)C[C@@H]3OP(=O)(O)OC[C@H]3O[C@@H](n4cc(C)c(=O)[nH]c4=O)C[C@@H]3OP(=O)(O)OC[C@H]3O[C@@H](n4cc(C)c(=O)[nH]c4=O)C[C@@H]3OP(=O)(O)OC[C@H]3O[C@@H](n4cc(C)c(=O)[nH]c4=O)C[C@@H]3OP(=O)(O)OC[C@H]3O[C@@H](n4cc(C)c(=O)[nH]c4=O)C[C@@H]3OP(=O)(O)OCCC(O)COCCCNC(=O)c3ccc(C(=O)O)c(C4=C5C=CC(=[N+](C)C)C=C5OC5C=C(N(C)C)C=CC45)c3)[C@@H](COP(=O)(O)OCCCCNCCCNCCCCNCCCNCCCCO)O2)c(=O)[nH]c1=O` (stereo partly drawn), in the data set with A549, the Flu intensity turned out to be 5.45. `CCOP(=O)(OC[C@H]1O[C@@H](n2cc(C)c(=O)[nH]c2=O)C[C@@H]1OP(=O)(OCC)OC[C@H]1O[C@@H](n2cc(C)c(=O)[nH]c2=O)C[C@@H]1OP(=O)(OCC)OC[C@H]1O[C@@H](n2cc(C)c(=O)[nH]c2=O)C[C@@H]1OP(=O)(OCC)OC[C@H]1O[C@@H](n2cc(C)c(=O)[nH]c2=O)C[C@@H]1OP(=O)(OCC)OC[C@H]1O[C@@H](n2cc(C)c(=O)[nH]c2=O)C[C@@H]1OP(=O)(OCC)OC[C@H]1O[C@@H](n2cc(C)c(=O)[nH]c2=O)C[C@@H]1OP(=O)(OCC)OC[C@H]1O[C@@H](n2cc(C)c(=O)[nH]c2=O)C[C@@H]1OP(=O)(OCC)OC[C@H]1O[C@@H](n2cc(C)c(=O)[nH]c2=O)C[C@@H]1OP(=O)(OCC)OC[C@H]1O[C@@H](n2cc(C)c(=O)[nH]c2=O)C[C@@H]1OP(=O)(O)OCCC(O)COCCCNC(=O)c1ccc(C(=O)O)c(C2=C3C=CC(=[N+](C)C)C=C3OC3C=C(N(C)C)C=CC23)c1)O[C@H]1C[C@H](n2cc(C)c(=O)[nH]c2=O)O[C@@H]1COP(=O)(O)O` (stereo partly drawn): the Flu intensity in the data set on A549 was 16.

With `CCOP(=O)(OC[C@H]1O[C@@H](n2cc(C)c(=O)[nH]c2=O)C[C@@H]1OP(=O)(OCC)OC[C@H]1O[C@@H](n2cc(C)c(=O)[nH]c2=O)C[C@@H]1OP(=O)(OCC)OC[C@H]1O[C@@H](n2cc(C)c(=O)[nH]c2=O)C[C@@H]1OP(=O)(OCC)OC[C@H]1O[C@@H](n2cc(C)c(=O)[nH]c2=O)C[C@@H]1OP(=O)(OCC)OC[C@H]1O[C@@H](n2cc(C)c(=O)[nH]c2=O)C[C@@H]1OP(=O)(OCC)OC[C@H]1O[C@@H](n2cc(C)c(=O)[nH]c2=O)C[C@@H]1OP(=O)(OCC)OC[C@H]1O[C@@H](n2cc(C)c(=O)[nH]c2=O)C[C@@H]1OP(=O)(OCC)OC[C@H]1O[C@@H](n2cc(C)c(=O)[nH]c2=O)C[C@@H]1OP(=O)(OCC)OC[C@H]1O[C@@H](n2cc(C)c(=O)[nH]c2=O)C[C@@H]1OP(=O)(O)OCCC(O)COCCCNC(=O)c1ccc(C(=O)O)c(C2=C3C=CC(=[N+](C)C)C=C3OC3C=C(N(C)C)C=CC23)c1)O[C@H]1C[C@H](n2cc(C)c(=O)[nH]c2=O)O[C@@H]1COP(=O)(O)OCCCCNCCCNCCCCNCCCNCCCCO` (stereo partly drawn), the Flu intensity in the data set on A549 amounted to 33.1. For the same molecule, the solubility entry in data set [4] is listed as “soluble”.
